# According to PubChem BioAssay AID2516 (University of Pittsburgh Molecular Library Screening Center, 2010):
# The list shows a part of the results. A number with no mark means an inactive call.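 How the source made its calls: active means at least 50% inhibition in the glucose-6-phosphate dehydrogenase coupled counterscreen; inconclusive means no clear call, values can overlap the other calls; inactive means inhibition below 50%.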
# System: glucose-6-phosphate dehydrogenase [Leuconostoc mesenteroides]
# Experiment: Leuconostoc G6PDH inhibition, confirmation, counter-screen for TbHK1 inhibitor project, biochemical, DPI cherry-picked compounds, single concentration (AID 2516)
# Conditions: purified G6PDH, NADH absorbance, 1 h; at 10 µM; hits give high values
# Outline: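 Assay system: purified G6PDH enzyme / Quantity: G6PDH enzyme at 0.006 mU/µL final / Doses: one dose, 10 µM / Schedule: enzyme reaction for 1 h at room temperature / Detection: absorbance, mix-and-read, after quench with 50 mM EDTA final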
row,Structure (SMILES),inhibition [%]
1,O=C(CN1C(=O)C2C3C=CC(C3)C2C1=O)NCCc1ccccc1Cl (centres undefined),-2.31
2,COc1cccc(/C=N/Nc2ncc(C(F)(F)F)cc2Cl)c1O,-9.42
3,CC1(C)CC(=O)C=C(NCCCNC2CCCCC2)C1,2.59
4,COC(=O)C1CCN(CC(N)=O)CC1,-9.01
